# Results reported in paper PMC4420653 (Biochemical pharmacology, 2015).
# Values joined by “and” are separate entries in the source; they are usually repeats but may differ in a detail not shown here. Identical values can stand only once. “Also recorded” adds a separate entry of the source. Like-named read-outs stand apart in the source and are kept apart here.
# Tests used:
# [1] = system: atRA formation in mouse liver S10 protein; format: biochemical
# [2] = target: AOX; conditions: cited from earlier work
# [3] = system: atRA formation in the mouse liver; conditions: cited from earlier work
# [4] = system: atRA formation in testes S10 fractions; assay: atRA formation velocity in testes S10 fractions from WIN 18,446 treated mice; format: in vivo, mouse
# [5] = system: atRA formation in mouse liver S10 protein; assay: Time dependent inhibition of atRA formation in liver S10 protein; format: biochemical; conditions: pooled liver S10 protein, 1 µM WIN 18,446 preincubation
# [6] = system: testis atRA concentrations; assay: Testis atRA concentrations after WIN 18,446 administration; format: in vivo, mouse; conditions: for testis atRA concentration: single dose
# [7] = system: liver atRA concentrations; assay: Liver atRA concentrations after WIN 18,446 administration; format: in vivo, mouse
# [8] = system: ALDH1A1 and ALDH1A2 protein expression; assay: ALDH1A1 and ALDH1A2 protein expression in liver and testis of treated mice; format: in vivo, mouse; conditions: 8 days of treatment
# Method in brief: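 Test compound was given orally at 125 mg/kg every 24 h for 8 days (n=3), alongside a single-dose group (n=3) and vehicle controls dosed with 1% gum tragacanth (n=8). S10 fractions (microsomes plus cytosol) were made from each mouse's testes (17–45 mg) and liver (114–309 mg), protein was measured by BCA, and ALDH1A1 and ALDH1A2 were quantified by LC-MS/MS. Mean ± SD.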
# [9] = system: serum atRA concentrations; assay: Serum atRA concentrations after WIN 18,446 administration; format: in vivo, mouse
# [10] = system: atRA formation in mouse liver S10 fractions; assay: Inhibition of atRA formation by WIN 18,446 in liver S10 fractions; format: biochemical; conditions: read-out: IC50 for inhibition of atRA formation; pooled liver S10, 100 nM at-retinal, 2 mM NAD+
# [11] = target: T1, ALDH1A2 (Mus musculus, UniProt Q62148); conditions: mouse testes S10 fractions
# T1 sequence (Q62148 1-518): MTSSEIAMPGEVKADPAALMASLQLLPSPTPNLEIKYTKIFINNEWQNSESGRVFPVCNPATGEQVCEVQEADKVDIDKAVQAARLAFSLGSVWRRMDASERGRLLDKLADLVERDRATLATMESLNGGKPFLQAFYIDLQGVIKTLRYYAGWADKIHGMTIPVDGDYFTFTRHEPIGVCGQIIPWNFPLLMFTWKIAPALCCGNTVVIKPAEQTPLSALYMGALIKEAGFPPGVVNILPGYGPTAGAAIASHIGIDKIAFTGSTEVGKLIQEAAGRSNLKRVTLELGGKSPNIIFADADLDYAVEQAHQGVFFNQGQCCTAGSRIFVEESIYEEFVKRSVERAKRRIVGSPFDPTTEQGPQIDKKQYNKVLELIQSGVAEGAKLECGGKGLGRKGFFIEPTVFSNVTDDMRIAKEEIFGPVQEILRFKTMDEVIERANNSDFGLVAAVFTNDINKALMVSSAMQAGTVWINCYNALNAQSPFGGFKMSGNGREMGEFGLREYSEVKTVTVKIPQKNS
# [12] = system: atRA formation in mouse testis S10 fractions; assay: Inhibition of atRA formation by WIN 18,446 in testis S10 fractions; format: biochemical
# [13] = 500 nM, ultracentrifugation
# [14] = system: atRA formation in human testis; conditions: human testicular tissue; cited from earlier work
# [15] = WIN 18,446 pharmacokinetics in mice; format: in vivo, mouse
# [16] = Tissue half-life of atRA from concentration-time curves after WIN 18,446; format: in vivo; conditions: C57BL/6-129, mouse, po, 125 mg/kg
# [17] = system: ALDH1A1; conditions: read-out: Km of atRA formation; recombinant ALDH1A1; cited from earlier work
# [18] = 125 mg/kg once a day for 8 days
# [19] = eight daily doses 125 mg/kg po, mice
structure (smiles),measurement,setting,value
NNc1nncc2ccccc12 [hydralazine],inhibition of atRA formation,"[1]; hydralazine 1 mM, 45 min preincubation, liver S10, 1000 nM at-retinal",approximately 50%
same,KI,[2],83000 ± 27000 nM
same,kinact,[2],3.8 ± 0.4 hr-^1
Cc1ncc(CO)c(C=O)c1O [pyridoxal],inhibition of atRA formation,[3],approximately 5%
"O=C(NCCCCCCCCNC(=O)C(Cl)Cl)C(Cl)Cl [WIN 18,446]",decrease in atRA formation in testes S10,[4]; at the time of the 8th dose (24 hours after 7th dose),79 ± 5%
same,decrease in atRA formation in testes S10,"[4]; testes collected 24 hours after single dose 125 mg/kg, 125 mg/kg",55 ± 2% and 55%
same,time dependent inhibition of atRA formation,[5],not liver S10 protein; also recorded: not in the liver
same,average testicular atRA concentration over the 24 hours dosing interval,[6]; [18],1.5 ± 0.3 pmol/g
same,"testicular atRA concentration, average for the dosing interval",[6]; [18],33 % of control and 33 ± 5 % of control
same,decrease in testicular atRA,"[6]; abstract, dosing not specified",over 90%
same,time of first significant reduction of testis atRA,"[6]; after the first dose, p < 0.01",0.5 h
same,observed decrease in testis atRA concentrations,"[6]; following WIN 18,446 dosing (compared with single dose prediction)",67%
same,testis atRA concentration,[6]; 24 hours after dosing,23 % of control
same,testis atRA concentration,[6]; by 4 hours,< 10 % of control
same,testicular atRA concentration,[6]; time 0 hr before the 8th dose,60 % of control
same,average liver atRA concentration,[7]; [18],5.4 ± 1.9 pmol/g
same,reduction in average liver atRA concentration versus vehicle,[7]; [18],32% and 32 ± 3%
same,decrease in liver atRA,"[7]; abstract, dosing not specified",50%
same,time of first significant reduction of liver atRA,"[7]; after the first dose, p < 0.01",0.5 h
same,decrease in hepatic atRA concentration,[7]; single dose,42%
same,time of return of liver atRA to baseline,[7]; single dose,12 h
same,liver atRA concentration,"[7]; single dose, by 4 hours after dosing",58 % of control
same,hepatic atRA concentration on return,"[7]; single dose, within 24 hours",100%
same,change in ALDH1A1 or ALDH1A2 expression in liver or testis,[8],not significantly altered; also recorded: not significantly changed
same,inhibition of atRA formation,"[1]; WIN 18,446 5000 nM alone, 1000 nM at-retinal, Figure 2D",60 ± 2%
same,average serum atRA concentration,[9]; [18],1.3 ± 0.7 pmol/g
same,time of first significant decrease of serum atRA,"[9]; after the first dose, p < 0.05",2 h
same,time of return of serum atRA to baseline,[9]; single dose,24 h
same,serum atRA concentration,"[9]; single dose, by 4 hours",< 20 % of control
same,IC50,[10],92 ± 2 nM
same,KI (time dependent inhibition),[11],420 ± 190 nM
same,IC50,"[12]; read-out: IC50 for inhibition of atRA formation, pooled testis S10, 100 nM at-retinal, 2 mM NAD+",59 ± 1 nM
same,maximum inhibition of atRA formation,[12]; testis S10 fractions,> 95%
same,fu in mouse serum,[13],> 0.99
same,inhibition of atRA formation in human testis,[14],more than 95%
same,average concentration over the 24 hour dosing interval,[15]; day 8 of dosing 125 mg/kg po,3.5 µM
same,AUC0–24,[15]; [19],87.6 µM·h
same,Cmax,[15]; [19],8.5 µM
same,increase in Cmax versus single dose,[15]; eight daily doses vs single dose,7 fold
same,AUC0-∞,"[15]; single dose 125 mg/kg po, mice",2.5 µM·h
same,Cmax,"[15]; single dose 125 mg/kg po, mice",1.3 µM
same,average concentration over a 24 hour interval,"[15]; single dose 125 mg/kg po, mice",0.1 µM
same,time to reach Cmax,"[15]; single dose 125 mg/kg po, mice",≤ 30 min
same,two compartment model parameter A,"[15]; single dose, fit of equation 4",-6.6 µM
same,two compartment model parameter B,"[15]; single dose, fit of equation 4",6.2 µM
same,two compartment model parameter C,"[15]; single dose, fit of equation 4",0.4 µM
same,two compartment model parameter α,"[15]; single dose, fit of equation 4",1.3e+06 h⁻¹
same,two compartment model parameter β,"[15]; single dose, fit of equation 4",3.7 h⁻¹
same,two compartment model parameter γ,"[15]; single dose, fit of equation 4",0.2 hr-^1
"CC1=C(/C=C/C(C)=C/C=C/C(C)=C/C(=O)O)C(C)(C)CCC1 [atRA, all-trans retinoic acid]",half-life,[16]; liver,< 30 min
same,half-life,[16]; serum,30 ± 6 min
same,half-life,[16]; testis,78 ± 6 min
"CC1=C(/C=C/C(C)=C/C=C/C(C)=C/C=O)C(C)(C)CCC1 [at-retinal, all-trans retinal]",Km,[17],0.285 µM
